Measurements published in publication PMC13102995 (Biomedicine & Pharmacotherapy, 2026).
Read-outs that look alike come from different tables or passages of the source.

Legend:
PLCβ [1] = assay type: cell-based, Human; conditions: U73122 2 µM, HEK293, mean ± SEM; for inhibition of ACh-induced intracellular Ca2+ response: 1 h, 1 µM ACh
[2] = tested on: neonatal rat dorsal root ganglion (DRG) neurons; assay type: cell-based; conditions: U73122 5 µM, 1 h; 500 nM capsaicin pulses, 1 µM BK
Summary of the method: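 DRG neurons from 3–5-day-old Wistar rats, collagenase IA digested (2.5 mg/mL, 1 h), grown 48 h on 60-electrode arrays (poly-L-lysine/laminin) with NGF and cytosine arabinoside. Test compound (100 µM) or 0.1% DMSO pre-incubated 1 h in serum medium without NGF; PLC inhibitor at 5 µM. Three 30-s pulses of 500 nM capsaicin (P1–P3); bradykinin used at 1 µM.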

PLCγ = assay: TG-induced store-operated calcium; assay type: cell-based, human; conditions: U73122 2 µM, 1 h; 1 µM TG; HaCaT; mean ± SEM, N = 2
Summary of the method: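 HaCaT on coverslips used 48 h after plating, loaded with 6 µg/mL Fluo-4 AM/0.05% Pluronic plus test compound (100 µM), 0.1% DMSO or 2 µM U73122 for 1 h, then washed ≥20 min. In Ca2+-free solution, 1 µM thapsigargin/0.1 mM EGTA for 3 min, then 2 mM Ca2+ to trigger SOC entry. Cells ≥20 AFU analysed; ΔFSOC/ΔFTG normalised to vehicle.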

PLCβ [3] = assay: PIP2 imaging: BK-induced PLCδ-PH-GFP translocation in HEK293T cells; assay type: cell-based, Human; conditions: PL2003 100 µM, U73122 2 µM, PL2204 1–100 µM; versus vehicle
Summary of the method: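 HEK293T transfected with PLCδ-PH-GFP, replated 24 h later on poly-D-lysine and imaged after another 24 h. Pre-incubation 1 h with test compound (1, 10, 100 µM), vehicle or 2 µM U73122. Baseline 30 s in Ca2+-containing solution, pH 7.4, then 250 nM bradykinin for 2 min. Translocation = ΔF/F0; time to maximum timed from onset; IC50 from Hill-equation fit.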

[4] = Solubility and aggregation observed on preparation of the peptides; assay type: physicochemical; conditions: observation
PLCβ3 = biological target: T1, PLCβ3 (Homo sapiens, UniProt Q01970); assay: Surface plasmon resonance binding to pulled-down PLCβ3; conditions: 12.5–200 µM, multi-cycle, HBS-EP+ buffer, 25 °C
T1 sequence (Q01970 1-1234): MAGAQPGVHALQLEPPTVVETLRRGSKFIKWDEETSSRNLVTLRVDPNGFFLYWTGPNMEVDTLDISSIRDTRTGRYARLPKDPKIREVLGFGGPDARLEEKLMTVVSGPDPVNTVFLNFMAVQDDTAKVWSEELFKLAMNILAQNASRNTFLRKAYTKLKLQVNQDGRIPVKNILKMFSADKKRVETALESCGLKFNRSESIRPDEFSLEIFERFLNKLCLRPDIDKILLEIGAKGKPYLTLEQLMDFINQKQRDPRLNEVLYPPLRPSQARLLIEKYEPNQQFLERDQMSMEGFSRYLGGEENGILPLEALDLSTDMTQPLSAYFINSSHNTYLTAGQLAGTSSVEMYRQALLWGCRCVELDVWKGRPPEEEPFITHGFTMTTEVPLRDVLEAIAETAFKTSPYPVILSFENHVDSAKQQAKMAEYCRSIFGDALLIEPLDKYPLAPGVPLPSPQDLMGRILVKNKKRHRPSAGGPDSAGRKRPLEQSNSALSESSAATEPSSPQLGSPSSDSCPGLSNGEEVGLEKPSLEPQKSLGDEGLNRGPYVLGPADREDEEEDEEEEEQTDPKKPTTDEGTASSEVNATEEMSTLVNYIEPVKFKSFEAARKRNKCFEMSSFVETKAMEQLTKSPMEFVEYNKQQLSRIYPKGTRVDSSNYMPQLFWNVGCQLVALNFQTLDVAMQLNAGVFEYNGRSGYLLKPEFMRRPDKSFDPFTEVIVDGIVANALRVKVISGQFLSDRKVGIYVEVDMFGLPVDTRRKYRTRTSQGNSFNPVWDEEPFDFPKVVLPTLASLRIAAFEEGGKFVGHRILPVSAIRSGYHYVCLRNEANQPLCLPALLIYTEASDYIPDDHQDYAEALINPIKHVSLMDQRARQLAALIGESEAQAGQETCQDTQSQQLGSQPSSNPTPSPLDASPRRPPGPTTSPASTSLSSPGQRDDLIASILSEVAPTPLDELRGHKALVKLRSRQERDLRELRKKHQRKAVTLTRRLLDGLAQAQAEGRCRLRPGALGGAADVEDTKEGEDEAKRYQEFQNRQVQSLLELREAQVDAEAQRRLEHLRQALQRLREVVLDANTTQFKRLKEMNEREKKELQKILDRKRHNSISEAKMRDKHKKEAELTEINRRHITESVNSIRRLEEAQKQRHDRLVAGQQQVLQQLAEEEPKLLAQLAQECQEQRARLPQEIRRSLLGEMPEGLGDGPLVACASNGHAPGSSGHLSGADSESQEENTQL
Summary of the method: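 Multi-cycle SPR at 25 °C. Peptides at 12.5–200 µM, including a randomized control peptide, in HBS-EP+, injected over active and reference flow cells for 250 s at 5 µL/min, with return to baseline between cycles. Reference-subtracted binding levels were read at the end of injection after baseline subtraction.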

Compound: COc1ccc2c(c1)CC[C@@H]1[C@@H]2CC[C@]2(C)[C@@H](NCCCCCCN3C(=O)C=CC3=O)CC[C@@H]12 [Peptide U73122, 1-(6-((17β-3-methoxyestra-1,3,5(10)-trien-17-yl)amino)hexyl)-1H-pyrrole-2,5-dione]
- inhibition of ACh-induced intracellular Ca2+ response (PLCβ [1]; experiment of Fig. 2B): 40.5 ± 9.4%
- inhibition of ACh-induced intracellular Ca2+ response (PLCβ [1]; experiment of Fig. 2C): 65.4 ± 4.3%
- inhibition of ACh-induced intracellular Ca2+ response (PLCβ [1]; experiment of Fig. 2D): 51.9 ± 7.5%
- percentage of ACh-responsive cells normalized to vehicle (PLCβ [1]; experiment of Fig. 2C): 66.7 ± 9.3%
- percentage of ACh-responsive cells normalized to vehicle (PLCβ [1]; experiment of Fig. 2D): 62.0 ± 12.0%
- inhibition of BK-induced TRPV1 sensitization (P3 - P2) [2]: did not significantly attenuate
- SOC activity (ΔFSOC / ΔFTG normalized to vehicle) (PLCγ): 55.4 ± 9.4
- time to reach maximum PLCδ-PH-GFP translocation (PLCβ [3]): does not modify

Compound: Ac-IYSSNV-NH2 [PL2005]
- solubility ([4]; in different solvents): solubility problems in different solvents
- aqueous solubility ([4]; prepared in 0.4% DMSO in extracellular solution): poor aqueous solubility

Compound: Ac-IVSNRYSK-NH2 [randomized PL2204]
- binding to pulled-down PLCβ3 (SPR) (PLCβ3): strongly reduced binding levels
